Experimental data collected from several papers.
Protocols differ between the studies behind these lines.
Cell line: MCF7
Read-out: cell growth or viability

With `COc1ccc(C(=O)/C=C/c2cccc(Cl)c2)cc1S(N)(=O)=O` the GI50 was 2000 nM (SRB; 48 h).
`CC(=O)c1c(C)c2cnc(Nc3ccc(N4CCNCC4)cn3)nc2n(C2CCCC2)c1=O` has a GI50 of 150 nM (resazurin).
`COc1cc2c(OC)nc3c4cc5c(cc4cc(OCCN4CCCC4)c3c2cc1OC)OCO5` has a GI50 of ≥ 100000 nM (MTT; 72 h).
The GI50 of `COc1ccc(C(=O)/C=C/c2ccc(Cl)c(Cl)c2)cc1S(N)(=O)=O` is reported as 1100 nM (SRB; 48 h).
`COc1cc(-c2ccc(-c3ccc(C(=N)N)nc3)s2)cc(OC)c1OC` gave a GI50 of 1300 nM (SRB).
`COc1cc(C(CC(=O)c2ccc(C)cc2)NCCc2ccc(O)c(O)c2)ccc1O` (centres unmarked) gave a GI50 of 5200 nM (MTT).
`COc1ccc(C(=O)/C=C/c2ccccc2Br)cc1S(N)(=O)=O` gave a GI50 of 2900 nM (SRB; 48 h).
`COc1cc(C(CC(=O)c2ccc(Cl)cc2)NCCc2ccc(O)c(O)c2)ccc1O` (centres unmarked) gave a GI50 of 1090 nM (MTT).
`COc1ccc(C(=O)/C=C/c2ccc3ccccc3c2)cc1S(N)(=O)=O` has a GI50 of 1600 nM (SRB; 48 h).
`COc1cc(C(CC(=O)c2ccc(C(C)(C)C)cc2)NCCc2ccc(O)c(O)c2)ccc1O` (centres unmarked) gave a GI50 of 2600 nM (MTT).
For `COc1cc2c(OC)nc3c4cc5c(cc4cc(OCCCN(C)C)c3c2cc1OC)OCO5`, the GI50 was 27000 nM (MTT; 72 h).
The GI50 of `COc1ccc(-c2ccc(-c3ccc(C(=N)N)nc3)s2)cc1Cl` is reported as 1750 nM (SRB).
With `CCN(CC)CCOc1cc2cc3c(cc2c2nc(OC)c4cc(OC)c(OC)cc4c12)OCO3` the GI50 was ≥ 100000 nM (MTT; 72 h).
`COc1ccc(C(=O)/C=C/c2cccc(Br)c2)cc1S(N)(=O)=O` gave a GI50 of 1600 nM (SRB; 48 h).
For `COc1cc2c(OC)nc3c4cc5c(cc4cc(OCCCN4CCCC4)c3c2cc1OC)OCO5`, the GI50 was 8600 nM (MTT; 72 h).
For `COc1cc(C(CC(=O)c2ccc([N+](=O)[O-])cc2)NCCc2ccc(O)c(O)c2)ccc1O` (centres unmarked), the GI50 was 160 nM (MTT).
`COc1cc2c(Nc3ccc(Br)cc3F)ncnc2cc1OCC1CCN(C)CC1` has a GI50 of 250 nM (MTT; 72 h).
